# Laboratory results published in ChEMBL document CHEMBL4480378, “Amide linked redox-active naphthoquinones for the treatment of mitochondrial dysfunction” (2019).
# Activity calls are given as the source filed them. The calls are words filed in the database; no cut-off is given here.
# Tests used:
# [1] = Ratio of IC50 for cytotoxicity against rat RGC5 cells to IC50 for cytotoxicity against human HepG2 cells
# HepG2 [2] = test: Cytoprotection against rotenone-induced mitochondrial dysfunction in human HepG2 cells assessed as acute ATP rescue at 10 uM co-treated with rotenone for 1 hr by luciferase-based assay relative to control; type: functional
# Procedure, shortened: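 HepG2 cells, 15 000 per well, attached overnight; after 24 h co-incubated with quinone (10 µM) and rotenone (10 µM) for 1 hour in glucose-free growth media. ATP then measured immediately by luciferase reaction, expressed as percentage of untreated (no rotenone) control.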
# HepG2 [3] = test: Cytoprotection against rotenone-induced mitochondrial dysfunction in human HepG2 cells assessed as increase in cell viability by measuring ATP levels at 10 uM preincubated for 48 hrs followed by rotenone-induction and measured after 24 hrs by luciferase-based assay; type: functional
# Procedure, shortened: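 5000 HepG2 cells per well preincubated with quinone (10 µM) for 2 days, then challenged with rotenone (1 µM) for 6 hours in HBSS. Post-incubated with quinone alone in HBSS for a further 24 h. Viability read as ATP content by luciferase reaction, as percentage of untreated (no rotenone) control. 3 independent experiments, n = 6 wells each; error bars SD.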
# Rattus norvegicus = species on record: Rattus norvegicus; test: Cytoprotection against rotenone-induced mitochondrial dysfunction in rat RGC5 cells assessed as increase in cell viability by measuring ATP levels at 10 uM preincubated for 48 hrs followed by rotenone-induction and measured after 24 hrs by luciferase-based assay; type: functional
# [4] = Electrochemical behavior of the compound assessed as redox potential (Ered) corrected toward saturated calomel reference electrode by cyclic voltammetry
# [5] = Electrochemical behavior of the compound assessed as redox potential (Eox) corrected toward saturated calomel reference electrode by cyclic voltammetry
Structure (SMILES),Ratio IC50 [1],Activity (HepG2 [2]),Activity (HepG2 [3]),also measured
CCOC(=O)CCCC1=C(C)C(=O)c2ccccc2C1=O,2,<30%,–,–
CC1=C(CC2CCC(=O)O2)C(=O)c2ccccc2C1=O (stereo unspecified),2,60 - 90%,–,–
CC1=C(CCCC(=O)NCCc2ccc(O)cc2)C(=O)c2ccccc2C1=O,–,100%,100%,–
CC1=C(CCCC(=O)N[C@@H](Cc2ccccc2)C(=O)O)C(=O)c2ccccc2C1=O,–,5 - 70%,90 - 100%,–
CCOC(=O)CCC1=C(C)C(=O)c2ccccc2C1=O,2,<30%,inactive,Activity (Rattus norvegicus): Active
CCCCCCOC(=O)CCC1=C(C)C(=O)c2ccccc2C1=O,2,<30%,–,–
C=CCCCCCCCCC1=C(C)C(=O)c2ccccc2C1=O,2,60 - 90%,–,–
CC1=C(CCCC(=O)N[C@@H](CC(C)C)C(=O)O)C(=O)c2ccccc2C1=O,–,5 - 70%,–,–
CCCCCCCC/C=C\CCCCCCCC1=C(C)C(=O)c2ccccc2C1=O,2,–,–,–
CC1=C(CCCc2ccccc2)C(=O)c2ccccc2C1=O,2,–,–,–
COC1=C(OC)C(=O)C(CCCCCCCCCCO)=C(C)C1=O [IDEBENONE],–,60 - 90%,–,Activity [4]: -0.714 V; Activity [5]: -0.637 V
CCC[C@H](NC(=O)CCCC1=C(C)C(=O)c2ccccc2C1=O)C(=O)OC(C)(C)C,–,–,90 - 100%,–
CC1=C(CCCC(=O)NCC(=O)OC(C)(C)C)C(=O)c2ccccc2C1=O,–,–,90 - 100%,–
CC1=C(CCCC(=O)N[C@@H](Cc2ccc(O)cc2)C(=O)OC(C)(C)C)C(=O)c2ccccc2C1=O,–,90%,inactive,–
CC1=C(CCC(=O)O)C(=O)c2ccccc2C1=O,2,60 - 90%,Active,–
COc1ccc(CCNC(=O)CCCC2=C(C)C(=O)c3ccccc3C2=O)cc1OC,–,100%,100%,–
CCCCCCCCCCC1=C(C)C(=O)c2ccccc2C1=O,2,–,inactive,Activity (Rattus norvegicus): inactive
COC(=O)[C@@H](NC(=O)CCCC1=C(C)C(=O)c2ccccc2C1=O)c1ccccc1,–,–,90 - 100%,–
CC1=C(CCC(F)(F)F)C(=O)c2ccccc2C1=O,–,60 - 90%,–,–
CCCCOC(=O)CCC1=C(C)C(=O)c2ccccc2C1=O,2,<30%,–,–
CC1=C(CCCC(=O)N[C@@H](CC(C)C)C(=O)OC(C)(C)C)C(=O)c2ccccc2C1=O,–,90%,inactive,–
CC1=C(CCC(C)C)C(=O)c2ccccc2C1=O,2,–,–,–
CC1=C(CCCCC(=O)O)C(=O)c2ccccc2C1=O,–,60 - 90%,Active,–
CC1=C(CCCC(=O)NCCc2c[nH]c3ccccc23)C(=O)c2ccccc2C1=O,–,100%,100%,–

Structure (SMILES),Ratio IC50 [1],Activity (HepG2 [2]),Activity (HepG2 [3]),also measured
CC1=C(CC[C@@H](C)[C@H]2CC[C@H]3[C@@H]4CC[C@@H]5C[C@H](O)CC[C@]5(C)[C@H]4C[C@H](O)[C@]23C)C(=O)c2ccccc2C1=O,2,–,–,–
CC(=O)CCC1=C(C)C(=O)c2ccccc2C1=O,2,60 - 90%,Active,Activity (Rattus norvegicus): Active
CC1=C(CCC(C)O)C(=O)c2ccccc2C1=O (stereo unspecified),2,60 - 90%,Active,Activity (Rattus norvegicus): Active
CC1=C(CC(C)(O)C(F)(F)F)C(=O)c2ccccc2C1=O (stereo unspecified),–,60 - 90%,–,–
COc1ccc(CC2=C(C)C(=O)c3ccccc3C2=O)cc1OC,2,60 - 90%,–,–
C=CCCC1=C(C)C(=O)c2ccccc2C1=O,2,60 - 90%,–,–
COC(=O)[C@H](Cc1ccccc1)NC(=O)CCCC1=C(C)C(=O)c2ccccc2C1=O,–,–,90 - 100%,–
CC1=C(CCCC(=O)N2CCC[C@H]2C(=O)OC(C)(C)C)C(=O)c2ccccc2C1=O,–,–,90 - 100%,–
CC1=C(CC(C)CCCC(C)C)C(=O)c2ccccc2C1=O (stereo unspecified),2,60 - 90%,–,–
CC1=C(CCCC(=O)N[C@@H](Cc2ccc(OC(=O)CCCC3=C(C)C(=O)c4ccccc4C3=O)cc2)C(=O)OC(C)(C)C)C(=O)c2ccccc2C1=O,–,–,90 - 100%,–
CC1=C(CCCCCCCCC2CO2)C(=O)c2ccccc2C1=O (stereo unspecified),2,60 - 90%,–,–
CCCCCCCCC1=C(C)C(=O)c2ccccc2C1=O,2,60 - 90%,Active,Activity (Rattus norvegicus): Active
CCCCCCCC1=C(C)C(=O)c2ccccc2C1=O,2,60 - 90%,Active,Activity (Rattus norvegicus): Active
CC1=C(CCCC(=O)N[C@H](CO)Cc2ccccc2)C(=O)c2ccccc2C1=O,–,100%,100%,–
CCCCCCC1=C(C)C(=O)c2ccccc2C1=O,2,60 - 90%,Active,Activity (Rattus norvegicus): Active
CC1=C(CCC2CCCC2)C(=O)c2ccccc2C1=O,2,60 - 90%,–,–
CC1=C(CCCC(=O)N[C@@H](Cc2ccccc2)C(=O)OC(C)(C)C)C(=O)c2ccccc2C1=O,–,–,90 - 100%,–
CC1=C(CCCC(=O)N2CCC[C@H]2C(=O)O)C(=O)c2ccccc2C1=O,–,5 - 70%,–,–
CCCCOC(=O)CCCC1=C(C)C(=O)c2ccccc2C1=O,2,<30%,–,–
CCCCCCOC(=O)CCCC1=C(C)C(=O)c2ccccc2C1=O,2,<30%,–,–
COC(=O)[C@H](NC(=O)CCCC1=C(C)C(=O)c2ccccc2C1=O)c1ccccc1,–,–,90 - 100%,–
CC1=C(CCCCCCCCCCO)C(=O)c2ccccc2C1=O,2,–,Active,Activity [4]: -0.845 V; Activity (Rattus norvegicus): Active; Activity [5]: -0.768 V
CC1=C(CCCCCC(=O)O)C(=O)c2ccccc2C1=O,–,60 - 90%,Active,–
